A short description of data set [1]: Drug level in serum-free RPMI-1640 medium treated with [4-bromo-2-[[4-(trifluoromethyl)phenyl]carbamoyl]phenyl] N-(3-chloropropyl)carbamate at 0.75 mg/ml after 6 hrs by RP-HPLC analysis. Format: physicochemical.
For data set [2], the system named is MONO-MAC-6. Kind of data set: Cytostatic activity against human MONO-MAC-6 cells assessed as cell viability after 16 hrs by MTT assay. The data set is classed as cell-based. The note with it: MONO-MAC-6, 16 h. In a few lines: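 MonoMac6 cells kept in RPMI-1640 with 10% FCS, 2 mM L-glutamine and gentamycin at 37 °C, 5% CO2. Cells plated 10⁵ per well and treated after 24 h for 16 h in serum-free RPMI (1.0 v/v% DMSO), 5×10⁻² to 10² µM. MTT at 367 µg/mL final for 3.5 h, crystals dissolved in DMSO, OD540 minus OD620. Cytotoxicity % versus untreated control fitted sigmoidally for IC50. Two independent experiments, 4–8 parallels.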
For orientation: Tetrazolium dyes change colour on reduction, which living cells bring about.

Data set [3] has as its system Mycobacteroides abscessus. Kind of data set: Antimycobacterial activity against Mycobacterium abscessus ATCC 19977 after 7 days by serial dilution method. The note with it: for MIC: Mycobacteroides abscessus, ATCC 19977, 168 h. The data set is classed as functional. The essentials: (§1)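 Serial dilution in in-house Sula semisynthetic medium, pH 6.5. Compounds added as DMSO solutions at 10 doses, final 0.05–100 µg/mL. Incubation at 37 °C, 7 days for M. abscessus and 28 days for M. tuberculosis strains. MIC taken as the lowest concentration giving visible growth inhibition, confirmed by CFU on drug-free Löwenstein-Jensen medium after further equal incubation. Repeated at least twice.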

Data set [4] is described as follows: Drug level in serum-free RPMI-1640 medium treated with [4-bromo-2-[[4-(trifluoromethyl)phenyl]carbamoyl]phenyl] 5-chloropyrazine-2-carboxylate at 0.75 mg/ml after 29 hrs by ESI-MS spectra analysis. The data set is classed as physicochemical.
Data set [5] in a line: Selectivity index, ratio of IC50 for human MONO-MAC-6 cells to MIC for Mycobacterium tuberculosis H37Rv ATCC 27294. The note with it: read-out: Selectivity Index. Format: toxicity.
The subject of data set [6] is Mycobacterium tuberculosis. The data set is described as follows: Antimycobacterial activity against Mycobacterium tuberculosis H37Rv ATCC 27294 after 28 days by serial dilution method. Format: functional. The note with it: for MIC: Mycobacterium tuberculosis, H37Rv ATCC 27294, 672 h. In a few lines:
as §1

Data set [7] can be described thus: Selectivity index, ratio of IC50 for human MONO-MAC-6 cells to MIC for Mycobacterium abscessus ATCC 19977. Format: toxicity. The note with it: read-out: Selectivity Index.
The nature of data set [8]: Solubility of the compound in RPMI-1640/Sula media by spectrophotometric analysis. Format: physicochemical. The essentials:
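Solubility measured under assay conditions in RPMI and Sula media with 1 v/v% DMSO. Undissolved compound removed on a PVDF filter. 120 µL filtrate mixed with 80 µL acetonitrile, and concentration measured spectrophotometrically.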

Data set [9] in a line: Retention time of the compound in DMSO at 0.75 mg/ml measured after 29 hrs by RP-HPLC analysis. The data set is classed as physicochemical. In a few lines:
(§2)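 Stability in DMSO at 0.75 mg/ml, monitored by RP-HPLC on a C18 4.6×150 mm column. Gradient 0–100% B (A: 0.1% TFA in water; B: 0.1% TFA in acetonitrile-water 80:20), 1 ml/min, ambient temperature. Sampled at 0 min and after 29 h, detection at 280 or 220 nm.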

Data set [10] in a line: Retention time of the compound in serum-free RPMI-1640 medium containing 10% DMSO at 0.5 mg/ml after 30 mins by RP-HPLC analysis. The data set is classed as physicochemical. The note with it: 0.5 h. The essentials:
(§3)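 Stability in serum-free RPMI-1640 with 10% DMSO at 0.5 mg/ml, monitored by RP-HPLC on a C18 column. Gradient of 0.1% TFA water/acetonitrile-water, 1 ml/min, ambient temperature. Peaks identified by ESI-MS.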

The nature of data set [11]: Half life of the compound in serum-free RPMI-1640 medium at 0.75 mg/ml by RP-HPLC analysis. The data set is classed as ADME.
The nature of data set [12]: Retention time of the compound in DMSO at 0.75 mg/ml measured at 0 min by RP-HPLC analysis. The note with it: 0 h. Format: physicochemical. The essentials: as §2
Data set [13] deals with Mycobacteroides abscessus. Kind of data set: Potency index, ratio of gentamicin MIC to compound MIC for Mycobacterium abscessus ATCC 19977. Format: functional.
Data set [14] deals with Mycobacteroides abscessus. The data set is described as follows: Potency index, ratio of ciprofloxacin MIC to compound MIC for Mycobacterium abscessus ATCC 19977. The data set is classed as functional.
Data set [15] can be described thus: Retention time of the compound in serum-free RPMI-1640 medium containing 10% DMSO at 0.5 mg/ml after 5 hrs by RP-HPLC analysis. The data set is classed as physicochemical. In a few lines: as §3

Molecules are shown by their SMILES. Converted amounts (≈) assume the structure as drawn. Where only a bound is given, the exact number is not on record here.

On to `O=C(Nc1ccc(C(F)(F)F)cc1)c1cc(Br)ccc1O`, for which the Drug metabolism entry in data set [1] and in [4] was “metabolite_detected” in each case. Moreover, the IC50 (commonly the concentration at which inhibition is half-maximal) in data set [2] turned out to be 7.6 µM. Also, the Activity in data set [3] is reported as 0 CFU; in [6], 2 CFU. The MIC – broadly, the lowest concentration that inhibits growth of the organism – is 13.9 µM (≈ 5.01 µg/mL) in [3] and 1.4 µM (≈ 0.504 µg/mL) in data set [6]. For the same compound, the figures for the selectivity ratio in data set [5] and in [7] were 5.4 and 0.5, respectively. Moreover, the solubility (commonly how much of the substance goes into solution per volume) in [8] is under 100 µM.
In the case of `O=C(NCCCCl)Oc1ccc(Br)cc1C(=O)Nc1ccc(C(F)(F)F)cc1`, the Retention_time in data set [9], in data set [10] and in data set [12] was 22.6 min in each case. Besides, the IC50 in data set [2] worked out at 5.7 µM. The half-life (as a rule, the time needed for the level to fall by half in the phase considered) at 0.75 mg/ml in data set [11] was 0.183 h. The results for the Activity in [3] and in data set [6] were 0 CFU and 8 CFU, respectively. Besides, the MIC was 0.2 µM (≈ 0.0959 µg/mL) in [3] and 1 µM (≈ 0.48 µg/mL) in [6]. In addition, the selectivity ratio is 5.7 in data set [5] and 28.5 in data set [7]. Moreover, the Ratio is reported as 53 in [13] and 15 in [14]. The same compound returned a solubility in data set [8] of under 50 µM.
Turning to `O=C(O)c1cnc(Cl)cn1`, the Retention_time in data set [15] came out at 12.3 min. Also, the MIC in data set [3] and in data set [6] was over 633 µM in each case. Moreover, the Drug metabolism entry in [4] was “metabolite_detected”. This compound registered a solubility in data set [8] of under 500 µM.
`O=C(Oc1ccc(Br)cc1C(=O)Nc1ccc(C(F)(F)F)cc1)c1cnc(Cl)cn1`: the Retention_time in [15], in [9], in data set [10] and in [12] was 24 min each time. Also, the 50% inhibitory concentration (IC50) in data set [2] was determined as 1.1 µM. The same compound showed a half-life at 0.75 mg/ml in data set [11] of 3.7 h. Besides, the Activity in data set [3] and in data set [6] was 0 CFU in each case. In addition, the MIC in data set [3] worked out at 5 µM (≈ 2.5 µg/mL); in data set [6], 1 µM (≈ 0.501 µg/mL). The figures for the selectivity ratio in [5] and in data set [7] were 1.1 and 0.2, respectively. The same compound showed a solubility in [8] of under 100 µM.
